core dimer inh: blocks dimerization of HCV core protein; TR-FRET GST/Flag-core106 dimerization, 1536-well; inhibition, % at 5 µM; hit rate 0.33% among 300,000; AID 1899;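 active means inhibition above the mean of all tested compounds plus 3 SD, set per screening campaign, cut at about 45% in these data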
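assay system = GST-tagged and Flag-tagged HCV core protein residues 1-106 | controls = unlabelled core106 and no-GST-core106 wells | incubation = compound-protein-antibody incubation 4 h at 22.5 °C | probe or stimulus = Eu donor and XL665 acceptor anti-tag antibodies | read-out = % inhibition based on acceptor/donor emission ratio | signal = TR-FRET 671 and 617 nm emission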
HSF-1 act: increases HSF-1 driven luciferase reporter signal | NIH3T3-HGL HSF-1 luciferase reporter, MG132, 8 h; 100% = twice DMSO control signal | hit rate 1.7% among 300,000 | activation, % at 9 µM | AID 504408;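 active means mean replicate activation of at least 50% with a set share of replicates each reaching 50%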;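 further: 0% = median of the neutral control wells and 100% = twice that signal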
HSF1 inh: HSF1 inhibition; NIH3T3-HGL HSE-luciferase, MG132-induced, luminescence 8 h; hits give low values; activity change, negative = inhibition, % at 7.5 µM (by protocol); hit rate 0.77% among 300,000; AID 2098;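 active means more than half of replicate wells show activity change below -50%, luminescence cut by over half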;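 further: luciferase reports HSF-1 transcriptional activity via heat shock element; 0% = median of DMSO wells and -100% = zero luminescence signal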
HSP90 inh: HSP90 refolding inhibition in rabbit reticulocyte lysate; luciferase refolding luminescence, 3 h; inhibition, % at 5.6 µM; hit rate 0.91% among 290,000; AID 1789;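 active means inhibition above the screen-wide mean plus 3 SD, computed separately per campaign, cut at about 16% in these data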;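 further: 0% = DMSO wells and 100% = 60 µM geldanamycin wells; inhibitors lower the luminescence because luciferase stays unfolded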
HCV NS3 hel inh: blocks Hepatitis C virus NS3 helicase unwinding; NS3 helicase DNA unwinding, Cy5 molecular beacon fluorescence; inhibition, % at 10.9 µM; hit rate 0.56% among 290,000;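 active means inhibition above the mean of all tested compounds plus 3 SD, set per campaign, cut at about 35% in these data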;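 further: 0% = DMSO wells and 100% = thioflavine S control wells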
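test system = hepatitis C virus NS3 helicase domain fragment enzyme | reagent = annealed dual-labelled DNA beacon duplex, ATP-started | times = 1 h at 25 °C | detection = Cy5 fluorescence, 0 and 60 min reads | read-out basis = percent inhibition from t60/t0 fluorescence ratio | control set = DMSO and thioflavine S | replication = one well per compound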
DNA FID counter: fluorescent intercalator displacement, NS3 helicase counter-screen. DNA fluorescent intercalator displacement, fluorescence. inhibition, % at 7.9 µM. hit rate 0.17% among 290,000. AID 1845; in the data active means inhibition above about 37%;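 further: 0% = vehicle and 100% = reference compound; higher means more ethidium bromide displaced from hairpin DNA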
An asterisk follows results filed as active; · = no result shown. Shown are actives, neighbours in structure and some others; about 3.9% of the full set was active somewhere.

SMILES	core dimer inh	HSF-1 act	HSF1 inh	HSP90 inh	HCV NS3 hel inh	DNA FID counter
c1ccc(NCc2ccncc2)cc1	1.2	0.0	1.1	1.1	1.6	-6.2
Cc1ccc(C(=O)OCC(=O)N(CC(C)C)c2c(N)n(Cc3ccccc3)c(=O)[nH]c2=O)cc1[N+](=O)[O-]	3.9	2.3	-1.5	·	·	·
COC(=O)c1ccc(NC(=O)CS(=O)(=O)Cc2ccccc2)cc1	2.4	-14.9	4.8	2.1	2.8	-6.8
CC1CCCN(S(=O)(=O)c2ccc(NC(=O)CCN3C(=O)c4ccccc4C3=O)cc2)C1 (stereo unspecified)	17.3	9.3	-4.4	-1.3	-19.5	-11.7
CCSC1(SCC)N=C(N)C2(C#N)C(c3ccc(OC)c(OC)c3OC)C12C#N (stereo unspecified)	0.2	197.8*	149.0	·	·	·
Cc1cccc(CSc2nc3c(c(-c4cccs4)c2C#N)CN(C)CC3)c1	11.8	77.1*	46.8	-4.5	-35.5	10.3
COc1ccc2nc(Nc3ccccc3OC)sc2c1	-2.8	73.2*	30.3	4.3	-7.9	2.5
Clc1ccc(SCc2csc(N3CCOCC3)n2)cc1	0.3	71.8*	35.9	-1.4	1.4	-20.3
O=C(N/N=C/c1c[nH]c2ccccc12)c1ccc(Cl)cc1	0.5	28.2	3.3	-4.4	9.4	-1.1
COc1ccc2nc(NC(=O)Nc3ccccc3OC)sc2c1	-0.3	30.7	18.3	3.8	-28.3	-0.6
COc1ccccc1-c1nnc(SC2CCc3ccccc3NC2=O)s1 (stereo unspecified)	-20.3	-63.4	-51.9*	-0.7	-4.4	-7.2
CC1C/C(=C\c2ccccc2[N+](=O)[O-])c2nc3ccccc3c(C(=O)O)c2C1 (stereo unspecified)	-1.4	4.1	-4.0	-3.4	19.4	-20.4
CC(=O)Nc1cccc(NC(=O)CSc2ncc(C(=O)Nc3ccccc3)c(=O)n2C)c1	-2.0	205.6*	177.0	·	·	·
O=c1oc2ccc(Br)cc2cc1-c1nc2ccccc2o1	-6.9	-15.4	-9.6	1.8	17.7	-0.9
CCC(OCC(O)CN1CCCCC1)c1ccccc1 (stereo unspecified)	-3.7	2.2	-10.9	-0.8	3.9	6.3
Cc1nc(SCC(=O)NCC2CCCO2)[nH]c(=O)c1C (stereo unspecified)	0.0	-66.6	-55.9*	·	·	·
COCCCNC(=O)Cn1cnc2sc(C)c(S(=O)(=O)N3CCN(c4ccccc4OC)CC3)c2c1=O	0.9	-77.6	-71.9*	-7.1	3.3	-15.1
CCOc1ccc2nc(N3C(=O)CNC3=S)sc2c1	-4.8	62.5*	26.9	-1.4	4.1	-5.2
CC(=O)/C(=N\Nc1ccccc1)Sc1cccc2cccnc12	4.8	187.0*	166.7	2.6	-6.9	-17.4
CC1=CC(C)(C)Nc2ccc(OC(=O)c3cccnc3)cc21	-11.1	-7.6	-5.9	12.6	-12.1	20.4
c1ccc(CNc2nc(N3CCN(Cc4ccccc4)CC3)nc3ccccc23)cc1	1.3	-65.1	-54.6*	4.5	-89.4	18.8
O=C(/C=C/c1ccccc1)NC(=S)Nc1ccc(CN2CCOCC2)cc1	-2.1	73.0*	38.3	0.4	-16.1	-9.9
C=CCN(C(=O)Cc1cccs1)c1nc(-c2ccc(S(C)(=O)=O)cc2)cs1	31.7	5.4	1.2	3.5	-12.4	-30.9
Cc1cccc(Cc2nnc(CCC(=O)N3CCCCC3c3nccs3)o2)c1 (stereo unspecified)	2.6	29.2	15.4	-1.6	6.4	-21.1
Cc1ccccc1NC(=O)c1cc(S(=O)(=O)N2CCOCC2)cn1C	-1.5	-3.2	0.8	-1.7	-7.0	-5.2
Clc1ccc2nc(N3CCCCC3)sc2c1	0.3	55.5*	20.6	-0.1	4.7	1.7
O=C(Cc1coc2ccc3ccccc3c12)N1CCN(c2ncccn2)CC1	53.1*	7.3	-2.4	3.0	2.2	-25.7
CCOC(=O)c1snc(-c2ccc(F)cc2)c1N	5.5	58.7*	18.1	-0.8	2.9	3.0
C=CCn1c(O)c(N=NC(=O)CNC(=O)/C=C/c2ccco2)c2ccccc21	49.0*	-13.8	3.1	-2.1	10.7	-12.5
CC(=O)Nc1ccc(NC(=O)CSc2ncc(C(=O)Nc3ccc(F)cc3)c(=O)n2C)cc1	2.2	-5.5	16.0	·	·	·

Bioassay records (PubChem)
